According to ChEMBL document CHEMBL1148824, “Quinazolinone derivatives as orally available ghrelin receptor antagonists for the treatment of diabetes and obesity” (J Med Chem, 2007):
≈ marks a conversion by molar mass, not a printed value.

Columns and labels:
[1] = molecular target: T1, Growth hormone secretagogue receptor type 1 (Homo sapiens, UniProt Q92847); test: Agonist activity at human recombinant GHSR1a expressed in HEK293F cells assessed as stimulation of [35S]GTP-gamma-S binding relative to ghrelin; type: functional, cell-based
T1 sequence (Q92847 whole entry): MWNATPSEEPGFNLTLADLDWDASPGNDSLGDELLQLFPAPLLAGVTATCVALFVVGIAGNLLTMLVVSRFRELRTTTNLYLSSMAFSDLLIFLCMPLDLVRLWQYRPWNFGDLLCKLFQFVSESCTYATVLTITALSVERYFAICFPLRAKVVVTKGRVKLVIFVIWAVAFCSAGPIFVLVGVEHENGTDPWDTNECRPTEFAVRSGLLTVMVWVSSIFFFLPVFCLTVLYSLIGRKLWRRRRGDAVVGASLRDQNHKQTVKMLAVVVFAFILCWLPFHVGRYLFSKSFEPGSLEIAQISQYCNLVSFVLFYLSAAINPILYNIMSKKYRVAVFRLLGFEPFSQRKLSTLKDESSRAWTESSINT
In short: (§1)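 Functional read-out as GTPγS binding to membranes from HEK293F cells overexpressing recombinant GHS-R1a; values are the mean of at least two replicates.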

[2] = molecular target: T1, Growth hormone secretagogue receptor type 1; test: Antagonist activity at human recombinant GHSR1a expressed in HEK293F cells by [35S]GTP-gamma-S binding assay; type: functional, cell-based; in short: as §1
Ghrelin receptor = Ghrelin receptor (Ovis aries, UniProt Q8MHZ5); test: Displacement of [125I]ghrelin from ovine recombinant GHSR1a expressed in HEK293F cells after 6 hrs by scintillation proximity assay; type: cell-based
Sequence of Ghrelin receptor (Q8MHZ5 whole entry): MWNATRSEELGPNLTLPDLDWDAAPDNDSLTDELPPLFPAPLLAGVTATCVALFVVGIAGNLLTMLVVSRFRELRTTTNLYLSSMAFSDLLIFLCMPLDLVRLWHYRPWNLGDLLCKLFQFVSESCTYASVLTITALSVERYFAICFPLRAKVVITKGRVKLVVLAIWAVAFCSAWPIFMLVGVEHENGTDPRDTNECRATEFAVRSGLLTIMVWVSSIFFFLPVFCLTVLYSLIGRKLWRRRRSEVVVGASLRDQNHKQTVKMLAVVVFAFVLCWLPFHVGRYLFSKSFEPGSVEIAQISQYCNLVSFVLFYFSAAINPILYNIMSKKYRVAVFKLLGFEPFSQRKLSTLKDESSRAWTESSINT

[3] = Cmax in Wistar rat at 3 mg/kg, po; type: ADME, organism-based; design: dose 3 mg/kg, route oral; details: in vivo
In short: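 Wistar rat pharmacokinetic screen; single oral dose of 3 mg/kg in PEG400/methanesulfonic acid (80:20) vehicle; plasma exposure measured.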

[4] = Aqueous solubility at pH 7.2; type: physicochemical
[5] = molecular target: T2, 5-hydroxytryptamine receptor 2C (Homo sapiens, UniProt P28335); test: Displacement of […] from 5HT2c receptor
T2 sequence (P28335 whole entry): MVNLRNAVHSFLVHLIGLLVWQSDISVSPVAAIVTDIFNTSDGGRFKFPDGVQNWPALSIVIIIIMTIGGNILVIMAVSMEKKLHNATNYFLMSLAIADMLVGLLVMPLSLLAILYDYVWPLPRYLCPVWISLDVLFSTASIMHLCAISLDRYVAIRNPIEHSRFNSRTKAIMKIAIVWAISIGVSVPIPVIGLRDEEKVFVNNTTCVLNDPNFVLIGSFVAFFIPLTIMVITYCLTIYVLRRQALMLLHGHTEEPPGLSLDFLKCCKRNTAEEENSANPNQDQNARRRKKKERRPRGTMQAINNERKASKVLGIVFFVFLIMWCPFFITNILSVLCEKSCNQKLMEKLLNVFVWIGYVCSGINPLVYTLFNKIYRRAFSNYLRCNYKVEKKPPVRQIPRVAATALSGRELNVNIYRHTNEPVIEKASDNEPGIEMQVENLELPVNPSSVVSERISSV

Cytochrome P450 2D6 = Cytochrome P450 2D6 (Homo sapiens, UniProt P10635); test: Inhibition of CYP2D6; type: ADME
Sequence of Cytochrome P450 2D6 (P10635 whole entry): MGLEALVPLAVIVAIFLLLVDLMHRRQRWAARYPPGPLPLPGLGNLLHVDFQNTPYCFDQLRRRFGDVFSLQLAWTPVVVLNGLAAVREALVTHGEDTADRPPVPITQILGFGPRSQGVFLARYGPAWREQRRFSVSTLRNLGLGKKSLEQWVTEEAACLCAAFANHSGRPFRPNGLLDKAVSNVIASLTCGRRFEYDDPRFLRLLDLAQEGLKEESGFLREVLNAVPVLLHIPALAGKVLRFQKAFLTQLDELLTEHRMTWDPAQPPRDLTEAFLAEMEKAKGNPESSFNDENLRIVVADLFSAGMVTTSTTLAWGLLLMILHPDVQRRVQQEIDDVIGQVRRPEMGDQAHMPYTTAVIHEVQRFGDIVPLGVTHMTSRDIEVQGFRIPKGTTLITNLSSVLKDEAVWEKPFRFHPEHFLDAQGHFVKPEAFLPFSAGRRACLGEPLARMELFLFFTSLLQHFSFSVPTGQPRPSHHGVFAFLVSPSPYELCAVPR

Mus musculus = test: Increase in food intake in DIO C57BL/6 mouse at 30 mg/kg, after 5 hrs relative to control; type: functional
Brain = test: Drug level in po dosed DIO C57BL/6 mouse brain after 5 hrs relative to plasma concentration; type: ADME, organism-based
Rattus norvegicus = test: Decrease in blood glucose level in DIO Wistar rat using at 10 mg/kg after 5 hrs by IPGTT test relative to control; type: functional; design: scale not given: the % may be the effect or the level left
[6] = Cmax in po dosed DIO C57BL/6 mouse after 5 hrs; type: ADME, organism-based; design: route oral; details: in vivo

Row | SMILES | E/Emax [1] [%] | Kb [2] [nM] | Ki (Ghrelin receptor) [nM] | Cmax [3] [nM] | further results
1 | CCN1CCC[C@@H](Cn2c(-c3ccccc3C)nc3ccc(-c4ccc(Cl)cc4)cc3c2=O)C1 | 10 | 250 | 71 | – | –
2 | Cc1ccccc1-c1nc2ccc(Oc3ccc(F)cc3)cc2c(=O)n1CC1CCCNC1 (stereo not drawn) | 92 | – | 0.9 | 40 | EC50 [1]: 6.5 nM
3 | Cc1ccccc1-c1nc2ccc(-c3ccc(Cl)cc3)cc2c(=O)n1CC1CCCN(C(C)C)C1 (stereo not drawn) | – | – | – | 150 | –
4 | Cc1ccccc1-c1nc2ccc(-c3ccc(Cl)cc3)cc2c(=O)n1CC1CCCN(C2CCC2)C1 (stereo not drawn) | -20 | 2.7 | 2.5 | 220 | –
5 | CCN1CCCC(Cn2c(-c3ccccc3OC)nc3ccc(OC)cc3c2=O)C1 (stereo not drawn) | – | – | 910 | – | –
6 | Cc1ccccc1-c1nc2ccc(Oc3ccc(F)cc3)cc2c(=O)n1C[C@H]1CCCN(C(C)C)C1 (stereo in doubt; 36) [listing 1 of 2 here] | 22 | 0.19 | – | – | –
7 | Cc1ccccc1-c1nc2ccc(-c3ccc(Cl)cc3)cc2c(=O)n1CC1CCCNC1 (stereo not drawn) | 12 | 13 | 7 | 20 | –
8 | Cc1ccccc1-c1nc2ccccc2c(=O)n1CC1CCCN(C(C)C)C1 (stereo not drawn) | – | – | 1200 | – | –
9 | CCN1CCCC(Cn2c(-c3ccccc3OC)nc3cc(-c4ccc(Cl)cc4)ccc3c2=O)C1 (stereo not drawn) | – | – | > 10000 | – | –
10 | CC(C)c1nc2ccc(-c3ccccc3Cl)cc2c(=O)n1C[C@@H]1CCCN(C(C)C)C1 | – | – | 1800 | – | –
11 | CCCCN(C)c1ccc2nc(-c3ccccc3OC)n(CC3CCCNC3)c(=O)c2c1 (stereo not drawn) | – | – | 36 | – | –
12 | CCN1CCC[C@@H](Cn2c(-c3ccccc3C)nc3ccc(OC(F)(F)F)cc3c2=O)C1 | – | – | 95 | – | –
13 | Cc1ccccc1-c1nc2ccc(-c3ccc(Cl)cc3)cc2c(=O)n1CC1CN(C(C)C)CCO1 (stereo not drawn) | – | – | 190 | – | –
14 | Cc1ccccc1-c1nc2ccc(-c3ccc(Cl)cc3)cc2c(=O)n1CC1CCCN(CCC(F)(F)F)C1 (stereo not drawn) | – | – | 250 | – | –
15 | COCCN1CCCC(Cn2c(-c3ccccc3C)nc3ccc(-c4ccc(Cl)cc4)cc3c2=O)C1 (stereo not drawn) | -20 | 6.4 | 4 | 140 | –
16 | CC(C)N1CCC[C@H](Cn2cnc3ccc(Oc4ccc(F)cc4)cc3c2=O)C1 | 2 | 45 | 18 | – | solubility [4]: 450 µM (≈ 178 µg/mL); Ki [5]: > 1000 nM; IC50 (Cytochrome P450 2D6): 21000 nM
17 | CC(C)c1nc2ccc(-c3ccc(Cl)cc3)cc2c(=O)n1C[C@H]1CCCN(C(C)C)C1 | 0 | 77 | 45 | 290 | solubility [4]: 60 µM (≈ 26.3 µg/mL); Ki [5]: > 1000 nM; IC50 (Cytochrome P450 2D6): 6300 nM
18 | Cc1ccccc1-c1nc2ccc(Oc3ccc(F)cc3)cc2c(=O)n1C[C@@H]1CCCN(C(C)C)C1 | – | – | 47 | – | –
19 | CCN1CCCC(Cn2c(-c3ccccc3C)nc3ccc(OC(F)(F)F)cc3c2=O)C1 (stereo not drawn) | 4 | 45 | 24 | 240 | –
20 | CC(C)c1nc2ccc(Oc3ccc(F)cc3)cc2c(=O)n1C[C@H]1CCCN(C(C)C)C1 | -5 | 7.6 | 4 | 210 | solubility [4]: 100 µM (≈ 43.8 µg/mL); Ki [5]: > 1000 nM; IC50 (Cytochrome P450 2D6): 7200 nM

Row | SMILES | E/Emax [1] [%] | Kb [2] [nM] | Ki (Ghrelin receptor) [nM] | Cmax [3] [nM] | further results
21 | CCN1CCC=C(Cn2c(-c3ccccc3C)nc3ccc(-c4ccc(Cl)cc4)cc3c2=O)C1 | -18 | 36 | 26 | 30 | –
22 | CCN1CCCC(Cn2c(-c3ccccc3C)nc3ccc(-c4ccc(Cl)cc4)cc3c2=O)C1 (stereo not drawn) [listing 1 of 2 here] | – | – | 1.8 | 120 | –
23 | Cc1nc2ccc(-c3ccc(Cl)cc3)cc2c(=O)n1C[C@H]1CCCN(C(C)C)C1 | 0 | – | 110 | – | solubility [4]: 125 µM (≈ 51.2 µg/mL); Ki [5]: > 1000 nM; IC50 (Cytochrome P450 2D6): 9600 nM
24 | CCN1CCCC(Cn2c(-c3ccccc3C)nc3ccc(-c4ccc(Cl)cc4)cc3c2=O)C1 (stereo not drawn) [listing 2 of 2 here] | 12 | 3.2 | – | – | –
25 | CCN1CCC[C@H](Cn2c(-c3ccccc3C)nc3ccc(-c4ccc(Cl)cc4)cc3c2=O)C1 | 0 | 2.8 | 1.7 | 120 | solubility [4]: 80 µM (≈ 37.8 µg/mL); Activity (Mus musculus): -17%; Drug uptake (Brain): 22%; Activity (Rattus norvegicus): -13%; Ki [5]: 120 nM; Cmax [6]: 2200 nM; IC50 (Cytochrome P450 2D6): 6100 nM
26 | Cc1ccccc1-c1nc2ccc(Oc3ccc(F)cc3)cc2c(=O)n1C[C@H]1CCCN(C(C)C)C1 (stereo in doubt; 36) [listing 2 of 2 here] | – | – | 0.86 | 90 | solubility [4]: 250 µM (≈ 121 µg/mL); Activity (Mus musculus): -7%; Drug uptake (Brain): 1%; Activity (Rattus norvegicus): -19%; Ki [5]: > 1000 nM; Cmax [6]: 3100 nM; IC50 (Cytochrome P450 2D6): 90 nM
27 | CCN1CCC[C@H](Cn2c(-c3ccccc3C)nc3ccc(OC(F)(F)F)cc3c2=O)C1 | – | – | 16 | – | –
28 | Cc1ccccc1-c1nc2ccc(-c3ccc(Cl)cc3)cc2c(=O)n1CC1CCCN(CC(F)(F)F)C1 (stereo not drawn) | – | – | 2000 | 170 | –
29 | Cc1ccccc1-c1nc2ccc(Oc3ccc(F)cc3)cc2c(=O)n1CC1CCCN(C(C)C)C1 (stereo not drawn) | 23 | 0.97 | 0.47 | 310 | –
30 | CC(C)N1CCCC(Cn2c(-c3ccc(OCCO)cc3F)nc3ccc(Oc4ccc(F)cc4)cc3c2=O)C1 (racemic) | – | – | – | – | Activity (Mus musculus): 4%; Drug uptake (Brain): < 0.001%; Cmax [6]: 5700 nM
31 | CCN1CCCC(CCn2c(-c3ccccc3OC)nc3ccc(-c4ccc(Cl)cc4)cc3c2=O)C1 (stereo not drawn) | – | – | > 10000 | – | –
32 | CCN1CCC[C@@H](Cn2c(C(C)C)nc3ccc(-c4ccc(F)cc4)cc3c2=O)C1 | – | – | 5700 | – | –
33 | CC(C)N1CCC[C@H](Cn2cnc3ccc(-c4ccc(Cl)cc4)cc3c2=O)C1 | – | – | 440 | 200 | Ki [5]: > 1000 nM; IC50 (Cytochrome P450 2D6): 200 nM
34 | CC(C)c1nc2ccc(-c3ccccc3Cl)cc2c(=O)n1C[C@H]1CCCN(C(C)C)C1 | – | – | 127 | – | –
35 | CCN1CCC[C@@H](Cn2c(-c3ccc(C(F)(F)F)cc3)nc3ccc(-c4ccc(Cl)cc4)cc3c2=O)C1 | – | – | 240 | – | –
36 | CCN1CCC[C@H](Cn2c(C(C)C)nc3ccc(-c4ccc(F)cc4)cc3c2=O)C1 | – | – | 40 | – | –
37 | CCN1CCC[C@H](Cn2c(-c3ccc(C(F)(F)F)cc3)nc3ccc(-c4ccc(Cl)cc4)cc3c2=O)C1 | – | – | 16 | – | –
38 | Cc1ccccc1-c1nc2ccc(Oc3ccc(F)cc3)cc2c(=O)n1C[C@H]1CCCN(C(C)C)C1 (stereo in doubt; (S)-35) | – | – | 0.9 | – | –
39 | Cc1ccccc1-c1nc2ccc(-c3ccc(Cl)cc3)cc2c(=O)n1CC1CCCN(CCF)C1 (stereo not drawn) | -9 | 14 | 16 | 100 | –
